The list is not random: actives were taken first. Their share in the collection is about 2.4%.
MIN6 prolif: induces beta-cell replication in MIN6 cells | MIN6 cells proliferation, ATPlite luminescence, 48 h; cells starved in 0.2% serum; 100% = growth in 10% serum | proliferation, % at 10 µM | 330,000 compounds, 0.29% hits | AID 2380;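 active = compounds whose signal lies at least 3.5 SD above the mean of all wells on their plate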;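 note: 0% = DMSO-treated cells in low-serum medium and 100% = 10% serum control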
MT1-MMP act inh: blocks activation of human MT1-MMP | 360,000 compounds, 0.061% hits | AID 651647 | GFP/RFP ratio change, % at 20 µM | HT1080 RFP-PRO-GFP cells, GFP/RFP ratio fluorescence, overnight; percent of plate control window, DMSO zero | P50281;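 active = GFP/RFP ratio change of at least 30% with cell ATP level not reduced by more than half and red fluorescence within 50% of control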
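Assay system: HT1080 cells carrying an RFP-PRO-GFP reporter | Dosing: Single dose of 20 µM compound, 1% DMSO final | Incubation: Cells overnight before dosing, compound overnight, 37 °C, 5% CO2 | Evaluation: GFP/RFP fluorescence ratio | Control set: DMSO and RFP-L50D-GFP cell wells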
NRP1-CendR mod: NRP-1/CendR interaction modulation | O14786 | FAM-RPARPAR peptide binding to NRP-1, fluorescence polarization | inhibition, % at 25 µM | 360,000 compounds, 0.85% hits | AID 602438;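 active = inhibition or corrected inhibition above about 18%, plus a signal ratio from 0.5 to 1.5, limit read from the data, passing the limit was not always enough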
Myeloid diff MLP: myeloid differentiation induction; ER-HoxA9 myeloid progenitors, lysozyme-GFP differentiation, flow cytometry; AID 624256; calls only at 10 µM; 360,000 compounds, 1% hits;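 active = normalized GFP-positive differentiation at or above the plate's own cutoff, the solvent-only control mean plus 3 SD; inconclusive = no clear call, values can overlap the other calls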;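 note: cells exposed to compound for four days before flow analysis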
SENP1 FRET inh: inhibitors of human SENP1 SUMO protease catalytic domain; inhibition, % at 10 µM; Q9P0U3; recombinant SENP1 catalytic domain, CyPet-SUMO1-YPet FRET cleavage; 360,000 compounds, 0.21% hits;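 active = inhibition at least 30% at 10 µM, raw YFP signal under a set limit, fluorescence ratio 0.5 to 1.5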;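 note: 0% = enzyme with DMSO and 100% = no enzyme wells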
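Controls: no-enzyme wells low, DMSO-plus-enzyme wells high control. Test system: human recombinant His6-tagged SENP1 catalytic domain enzyme. Reagent: SFCypet-SUMO1-SFYpet FRET protein substrate, 25 nM final. Doses: one dose per compound, 10 µM, 0.5% DMSO. Detection: FRET, CFP and YFP emission. Timing: 50 min reaction at room temperature.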
DAGLB inhibitor: blocks human DAGLB lipase activity. inhibition, % at 5.17 µM. 340,000 compounds, 0.059% hits. HEK293T DAGLB membrane lysate, EnzChek fluorogenic substrate; in the data active = inhibition above about 34%;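 note: 0% = enzyme with vehicle and 100% = wells lacking enzyme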
* = called active by the depositor.

COc1ccc(Cl)cc1NC(=O)c1noc2c1CCCC2 was read as MIN6 prolif 7.6*, MT1-MMP act inh -2.9, NRP1-CendR mod -14.8, Myeloid diff MLP inactive, SENP1 FRET inh 2.1 and DAGLB inhibitor -25.3.
For CC(C)(O)[C@@H]1CC(=O)[C@]2(C)[C@H](CC[C@@]3(C)[C@H](c4ccoc4)OC(=O)[C@H]4O[C@]432)[C@@]1(C)/C=C\C(=O)O the results were MIN6 prolif -2.3, MT1-MMP act inh 3.5, NRP1-CendR mod 26.5*, Myeloid diff MLP inactive, SENP1 FRET inh -0.1 and DAGLB inhibitor -2.6.
O=C(NC(c1ccccc1)c1ccc2ccccc2n1)C1CCN(Cc2ccc(Oc3ccccc3)cc2)CC1 (stereo unspecified) was read as MT1-MMP act inh 1.3, NRP1-CendR mod 20.0*, Myeloid diff MLP inactive and SENP1 FRET inh -2.4.
`Cc1ccc(S(=O)(=O)N2CCC3(CC2)OCCN3S(=O)(=O)c2cccs2)cc1` gave MIN6 prolif -0.4, MT1-MMP act inh -3.1, NRP1-CendR mod -4.2, Myeloid diff MLP inactive, SENP1 FRET inh 2.8 and DAGLB inhibitor -0.1.
CC(C)(C)c1cc[n+](C2=C([O-])c3ccccc3C(=O)/C2=N\S(=O)(=O)c2cccs2)cc1 was read as MIN6 prolif -3.9, MT1-MMP act inh -16.4, NRP1-CendR mod 30.7*, Myeloid diff MLP inactive and SENP1 FRET inh 3.3.
O=C(COC(=O)CCNS(=O)(=O)c1ccc(Cl)cc1)NCc1ccccc1 was read as MT1-MMP act inh 3.1, NRP1-CendR mod -10.3, Myeloid diff MLP inactive, SENP1 FRET inh 0.5 and DAGLB inhibitor -2.2.
Screening Nc1ccc(C(=O)NCCCCCCNC(=O)c2ccc(N)cc2)cc1 returned MIN6 prolif -1.4, MT1-MMP act inh -0.8, NRP1-CendR mod -4.1, Myeloid diff MLP inactive, SENP1 FRET inh 1.6 and DAGLB inhibitor 1.8.
Cc1ccc2c(c1)N(CC(=O)NC1CCCC(C)C1C)C(=O)c1cccnc1O2 (stereo unspecified) was read as MIN6 prolif -2.8, MT1-MMP act inh 8.1, NRP1-CendR mod -2.0, Myeloid diff MLP inactive, SENP1 FRET inh -0.9 and DAGLB inhibitor 0.0.
CCN(CC)S(=O)(=O)c1ccc(OC)c(NC(=O)c2cccs2)c1 was read as MIN6 prolif -2.3, MT1-MMP act inh 0.8, NRP1-CendR mod 25.3*, Myeloid diff MLP inactive, SENP1 FRET inh 2.5 and DAGLB inhibitor -0.5.
For Cc1ccc(/C(N)=N/OC(=O)c2ccc(Cl)cc2Cl)cc1 the results were MIN6 prolif 0.0, MT1-MMP act inh 0.3, NRP1-CendR mod 51.7*, Myeloid diff MLP active, SENP1 FRET inh 2.1 and DAGLB inhibitor -3.0.
For CCCCCC1CCC(c2n[nH]c(=S)n2C)CC1 (stereo unspecified) the results were MIN6 prolif -5.4, MT1-MMP act inh -3.0, NRP1-CendR mod 5.2, Myeloid diff MLP inactive, SENP1 FRET inh 0.0 and DAGLB inhibitor -1.0.
For CN1CCN(c2nc(-c3ccccc3)ncc2S(C)(=O)=O)CC1 the results were MIN6 prolif 0.7, MT1-MMP act inh -2.8, NRP1-CendR mod 16.6*, Myeloid diff MLP inactive, SENP1 FRET inh 1.7 and DAGLB inhibitor 0.1.
Screening CC(=O)N1CCN(C(=O)c2cc3c(s2)CCC(C)C3)CC1 (stereo unspecified) returned MIN6 prolif 1.3, MT1-MMP act inh -5.2, NRP1-CendR mod 15.0, Myeloid diff MLP inactive, SENP1 FRET inh 0.7 and DAGLB inhibitor 3.5.
Screening CCN(CC)CCNC(=O)c1ccc(NC(=O)c2ccc(C(=O)c3ccccc3)cc2)cc1 returned MIN6 prolif -3.2, MT1-MMP act inh 7.9, NRP1-CendR mod -2.5, Myeloid diff MLP inactive, SENP1 FRET inh -0.1 and DAGLB inhibitor 2.3.
